Test results taken from ChEMBL document CHEMBL1128460, “Design, synthesis, and structure-activity relationships of a new series of alpha-adrenergic agonists: spiro[(1,3-diazacyclopent-1-ene)-5,2'-(1',2',3',4'- tetrahydronaphthalene)]” (J Med Chem, 1995).

How the values were obtained:
Canis familiaris [1] = species: Canis familiaris; assay: Effective concentration for the agonist in the isolated blood vessel using in vitro saphenous vein; format: functional; settings: Canis lupus familiaris
Procedure, shortened: (§1)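 Vessel segments from mongrel dogs (15–25 kg) anesthetized with pentobarbital (30 mg/kg iv), mounted for isometric tension in physiological saline. Equilibrated 90 min with bath changes every 30 min, rauwolscine (10^-7 M) present throughout. Primed with KCl (100 mM), then phenylephrine (1 µM). Agonist concentration–response curves run at half-log steps, giving EC50 (µM) and Emax as % of phenylephrine maximum; mean ±SD.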

Canis familiaris [2] = species: Canis familiaris; assay: Maximal contractile response obtained with the agonist (expressed as a percentage of the maximal contraction to phenylephrine in the dog femoral artery); format: functional, Canis lupus familiaris; procedure, shortened: as §1
[3] = biological target: T1, Adrenergic receptor alpha (Rattus norvegicus) (UniProt P15823+P23944+P43140+P22086+P19328+P22909); assay: Alpha adrenergic activity was evaluated as maximal pressure response caused by agonist, expressed in mmHg (the maximum obtained with phenylephrine is 150 mmHg).; format: functional
[4] = Ratio of C20 (pithed rat) to that of EC50 (saphenous vein); format: functional
[5] = biological target: T1, Adrenergic receptor alpha (Rattus norvegicus); assay: Alpha adrenergic activity was evaluated as concentration (iv) which increases the arterial pressure by 20 mmHg in the pithed rat; format: functional, organism-based; settings: Artery
[6] = Ratio of C20 obtained in the absence or presence of [C20 ( 0.1 mg of prazosin ) / C20 (control)]; format: functional
Procedure, shortened: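 Pithed rats pretreated with tertatolol (100 mg/kg), then 10 min later with prazosin (100 µg/kg). Cumulative iv agonist doses given another 10 min later at 20 s intervals. Arterial pressure recorded, C20 (dose giving +20 mmHg) determined. Ratio calculated as C20(prazosin)/C20(control); 3–6 determinations.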

[7] = biological target: T2, Alpha-2B adrenergic receptor (Rattus norvegicus, UniProt P19328); assay: Binding affinity towards Alpha-2B adrenergic receptor in neonatal rat lung using [3H]-RX-821002 as radioligand
T2 sequence (P19328 whole entry): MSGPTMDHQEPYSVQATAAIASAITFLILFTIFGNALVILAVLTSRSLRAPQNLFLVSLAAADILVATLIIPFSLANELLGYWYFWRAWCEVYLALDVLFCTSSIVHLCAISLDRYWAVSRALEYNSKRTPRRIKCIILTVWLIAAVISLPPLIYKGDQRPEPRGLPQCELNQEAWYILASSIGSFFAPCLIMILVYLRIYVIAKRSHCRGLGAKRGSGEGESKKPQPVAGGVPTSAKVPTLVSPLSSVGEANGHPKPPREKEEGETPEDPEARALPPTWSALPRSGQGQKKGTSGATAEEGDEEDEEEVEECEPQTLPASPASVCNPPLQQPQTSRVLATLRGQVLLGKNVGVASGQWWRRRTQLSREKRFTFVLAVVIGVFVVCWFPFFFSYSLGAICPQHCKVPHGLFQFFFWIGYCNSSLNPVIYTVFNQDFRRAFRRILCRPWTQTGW
Procedure, shortened: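 Neonatal rat lung membranes with [3H]RX821002 (0.5 nM), nonspecific binding with phentolamine (10 µM). Nine concentrations over 3 log units, IC50 by log-probit, Ki by Cheng–Prusoff with Scatchard-derived Kd. ≥3 independent experiments in duplicate.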

[8] = biological target: T3, Alpha-2A adrenergic receptor (Homo sapiens, UniProt P08913); assay: Binding affinity towards Alpha-2A adrenergic receptor in human platelets using [3H]RX-821002 as radioligand
T3 sequence (P08913 whole entry): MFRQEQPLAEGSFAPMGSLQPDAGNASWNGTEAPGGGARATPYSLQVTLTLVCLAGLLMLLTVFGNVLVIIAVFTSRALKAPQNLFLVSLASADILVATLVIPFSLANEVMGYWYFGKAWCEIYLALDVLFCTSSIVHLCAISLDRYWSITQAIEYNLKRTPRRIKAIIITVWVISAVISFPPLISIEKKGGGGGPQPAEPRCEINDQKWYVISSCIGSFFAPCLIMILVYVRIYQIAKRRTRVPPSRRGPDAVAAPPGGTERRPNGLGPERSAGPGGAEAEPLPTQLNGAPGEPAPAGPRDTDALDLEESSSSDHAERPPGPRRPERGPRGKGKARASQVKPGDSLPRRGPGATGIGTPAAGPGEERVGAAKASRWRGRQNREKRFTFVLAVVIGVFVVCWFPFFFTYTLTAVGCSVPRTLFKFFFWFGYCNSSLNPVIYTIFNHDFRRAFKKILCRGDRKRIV
Procedure, shortened: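 Human platelet membranes with [3H]RX821002 (1.5 nM), nonspecific binding with phentolamine (10 µM). Displacement at nine concentrations spanning 3 orders of magnitude, IC50 by log-probit analysis, converted to Ki using Scatchard Kd. ≥3 independent duplicate experiments.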

Canis familiaris [9] = species: Canis familiaris; assay: Maximal contractile response obtained with the agonist (expressed as a percentage of the maximal contraction to phenylephrine in the dog saphenous vein); format: functional, Canis lupus familiaris; procedure, shortened: as §1
Canis familiaris [10] = species: Canis familiaris; assay: Effective concentration for the agonist in the isolated blood vessel using in vitro femoral artery; format: functional; settings: Canis lupus familiaris; procedure, shortened: as §1
[11] = Ratio of C20 obtained in the absence or presence of [C20 (1 mg of yohimbine.) / C20 (control)]; format: functional
Procedure, shortened: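 Pithed rat arterial pressure assay with tertatolol (100 mg/kg) pretreatment, then yohimbine (1 mg/kg) 10 min later. Cumulative iv agonist doses given at 20 s intervals after a further 10 min, C20 (+20 mmHg dose) obtained. Ratio expressed as C20(yohimbine)/C20(control); 3–6 determinations.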

[12] = biological target: T4, Adrenergic receptor alpha-1 (Rattus norvegicus, UniProt P15823+P23944+P43140); assay: Displacement of [3H]prazosin from rat cortex Alpha-1 adrenergic receptor
T4 sequence (P15823 whole entry): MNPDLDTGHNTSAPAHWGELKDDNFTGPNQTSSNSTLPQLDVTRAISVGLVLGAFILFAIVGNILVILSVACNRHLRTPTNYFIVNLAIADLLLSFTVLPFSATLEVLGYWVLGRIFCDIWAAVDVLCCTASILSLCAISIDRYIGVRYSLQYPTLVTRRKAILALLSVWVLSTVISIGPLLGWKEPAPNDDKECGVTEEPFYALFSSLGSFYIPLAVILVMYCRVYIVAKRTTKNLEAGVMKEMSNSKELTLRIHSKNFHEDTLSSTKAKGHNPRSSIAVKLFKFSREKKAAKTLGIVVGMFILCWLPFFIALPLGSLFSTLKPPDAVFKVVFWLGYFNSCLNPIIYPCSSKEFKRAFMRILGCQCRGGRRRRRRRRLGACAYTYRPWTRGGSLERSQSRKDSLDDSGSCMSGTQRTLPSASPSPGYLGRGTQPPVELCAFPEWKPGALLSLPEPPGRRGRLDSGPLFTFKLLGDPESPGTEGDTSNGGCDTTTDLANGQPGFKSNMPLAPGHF
T4 sequence (P23944 whole entry): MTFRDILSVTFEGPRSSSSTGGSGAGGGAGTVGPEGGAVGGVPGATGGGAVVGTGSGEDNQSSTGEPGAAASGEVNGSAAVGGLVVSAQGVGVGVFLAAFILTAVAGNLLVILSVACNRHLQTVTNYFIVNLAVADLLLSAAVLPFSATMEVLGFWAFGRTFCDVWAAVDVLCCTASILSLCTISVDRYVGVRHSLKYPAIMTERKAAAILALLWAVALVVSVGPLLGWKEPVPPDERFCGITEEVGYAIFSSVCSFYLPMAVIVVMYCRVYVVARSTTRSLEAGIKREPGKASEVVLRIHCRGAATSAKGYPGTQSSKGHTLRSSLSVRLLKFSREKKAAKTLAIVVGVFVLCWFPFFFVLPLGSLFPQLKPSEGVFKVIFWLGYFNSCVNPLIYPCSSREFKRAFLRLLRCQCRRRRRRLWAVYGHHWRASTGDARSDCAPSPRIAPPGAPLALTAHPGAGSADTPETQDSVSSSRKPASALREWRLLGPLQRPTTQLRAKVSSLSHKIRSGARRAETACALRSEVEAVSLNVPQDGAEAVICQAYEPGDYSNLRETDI
T4 sequence (P43140 whole entry): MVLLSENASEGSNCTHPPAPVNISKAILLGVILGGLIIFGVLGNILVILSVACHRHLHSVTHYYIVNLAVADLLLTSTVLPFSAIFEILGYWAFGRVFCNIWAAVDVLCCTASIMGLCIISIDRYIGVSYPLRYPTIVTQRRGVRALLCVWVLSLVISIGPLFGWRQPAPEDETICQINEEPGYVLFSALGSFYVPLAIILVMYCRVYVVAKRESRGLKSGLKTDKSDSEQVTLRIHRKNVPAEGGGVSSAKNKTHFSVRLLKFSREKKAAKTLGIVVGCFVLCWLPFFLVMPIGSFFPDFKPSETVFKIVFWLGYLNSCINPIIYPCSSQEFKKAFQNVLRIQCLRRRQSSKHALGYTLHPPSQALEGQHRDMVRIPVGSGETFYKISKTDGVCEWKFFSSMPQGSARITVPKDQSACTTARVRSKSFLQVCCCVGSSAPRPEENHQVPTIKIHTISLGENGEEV
Procedure, shortened: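 Rat cortex membranes labelled with [3H]prazosin (0.3 nM), nonspecific binding with prazosin (10 µM). Nine drug concentrations spanning 3 log units, IC50 by log-probit analysis. Ki by Cheng–Prusoff using Kd from Scatchard saturation. At least three independent experiments in duplicate.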

Structure (SMILES) | EC50 (Canis familiaris [1]) | Emax (Canis familiaris [2]) | Max [3] | Ratio [4] | C20 [5] | Ratio [6] | Ki [7] | Ki [8] | Emax (Canis familiaris [9]) | EC50 (Canis familiaris [10]) | Ratio [11] | Ki [12]
Clc1ccc2c(c1)CCC1(CN=CN1)C2 (stereo not given) | 6000 nM | 0 | 120 mmHg | 1.05 | 6.3 µg/kg | 2.8 | – | – | – | – | – | –
COc1ccc2c(c1)CCC1(CNC=N1)C2 (stereo not given) | – | – | – | – | – | – | 1200 nM | 87 nM | – | – | – | –
COc1cccc2c1CC1(CC2)CNC=N1 (stereo not given) | – | – | – | – | – | – | 99 nM | 51 nM | – | – | – | –
NC1=NC2(CCc3cccc(Cl)c3C2)CO1 (stereo not given) | 14 nM | 68 | 140 mmHg | – | 0.2 µg/kg | 2 | 20 nM | 1.6 nM | 117 | 360 nM | 3 | 800 nM
CC(C)c1ccc2c(c1)CC1(CC2)CN=CN1 (stereo not given) | 4300 nM | 0 | 66 mmHg | 57 | 245 µg/kg | 2.9 | – | – | 53 | – | 2.9 | –
Cc1cc(C)c2c(c1)CC1(CC2)CN=CN1 (stereo not given) | 2900 nM | 5 | 91 mmHg | 25 | 20 µg/kg | 2.9 | – | – | 66 | 800 nM | 2.8 | –
COc1ccc2c(c1)CC1(CC2)CNC=N1 (stereo not given) | – | – | – | – | – | – | 193 nM | 18 nM | – | – | – | –
COc1ccc2c(c1)CCC1(CN=CN1)C2 (stereo not given) | 8800 nM | 3 | 105 mmHg | 4.77 | 42 µg/kg | 2.6 | – | – | 60 | – | 1.5 | 29400 nM
Clc1ccc2c(c1)CC1(CC2)CN=CN1 (stereo not given) | 5500 nM | 0 | 116 mmHg | 1.15 | 6.3 µg/kg | 2.6 | – | – | 72 | – | 5.8 | –
COc1cccc2c1CCC1(CNC=N1)C2 (stereo not given) | – | – | – | – | – | – | 159 nM | 12 nM | – | – | – | –
Fc1cccc2c1CC1(CC2)CN=CN1 (stereo not given) | 2300 nM | 75 | 131 mmHg | – | 4.6 µg/kg | 0.6 | 152 nM | 12 nM | 99 | 57000 nM | 1 | 2500 nM
Cc1cc2c(cc1C)CC1(CC2)CN=CN1 (stereo not given) | 2700 nM | 0 | 72 mmHg | 14 | 37 µg/kg | 0.5 | – | – | 64 | – | 2.5 | –
Fc1ccc2c(c1)CC1(CC2)CN=CN1 (stereo not given) | 11000 nM | 8 | 108 mmHg | 0.71 | 7.8 µg/kg | 5 | – | – | 67 | – | 7.7 | –
COc1cc(C)cc2c1CCC1(CN=CN1)C2 (stereo not given) | 3900 nM | 60 | 136 mmHg | – | 10 µg/kg | 1.6 | – | – | 81 | 800 nM | 1 | 600 nM
COc1ccc2c(c1)CC1(CC2)CN=CN1 (stereo not given) | 7100 nM | 0 | 106 mmHg | 0.21 | 1.5 µg/kg | 3.9 | – | – | 49 | – | 6.9 | 16000 nM
Clc1cc(Cl)c2c(c1)CC1(CC2)CN=CN1 (stereo not given) | 2000 nM | 10 | 91 mmHg | – | 19 µg/kg | 9.5 | 95 nM | 3 nM | 45 | 21000 nM | 3.1 | 700 nM
FC(F)(F)c1ccc(Cl)c(NC2=NCCN2)c1 | 5100 nM | 22 | 73 mmHg | – | 10 µg/kg | 33 | 179 nM | 1560 nM | 81 | 4700 nM | 2.2 | 65800 nM
COc1cccc2c1CC1(CC2)CN=CN1 (stereo not given) | 500 nM | 97 | 139 mmHg | – | 0.64 µg/kg | 2 | – | – | 100 | 7200 nM | 4.6 | 16000 nM
